From ChEMBL document CHEMBL1152541, “Staurosporine tethered peptide ligands that target cAMP-dependent protein kinase (PKA): optimization and selectivity profiling” (Bioorg Med Chem, 2009)
One block for each molecule: values may come before it. *1 amine or outer side, *2 acyl side, *3 side chain or, on linkers, in order; H or OH if unused. Where a SMILES comes first, the peptide text is derived from it. Bridges are numbered along the chain shown (N, C = ends). [ ]: non-standard residue; d: D form. The star is where a group is joined. Staurosporine = CO[C@@H]1[C@H](N(C)*)C[C@H]2O[C@]1(C)n1c3ccccc3c3c4c(c5c6ccccc6n2c5c31)C(=O)NC4; Suc = O=C(CCC(=O)[*:2])[*:1]; Dap = NC[C@H](N)C(=O)O; βAla = NCCC(=O)O

Experiments:
[1] = system: Mast/stem cell growth factor receptor Kit (Homo sapiens), P10721 [V559D,T670I]; experiment: Binding affinity to human KIT V559D,T670I mutant at 500 nM by cell-based competition binding assay relative to control in presence of DTT
Summary of the method: (§1)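 Competition binding screen (Ambit) across a panel of 90 kinases, scoring test ligand displacement of each kinase's binding relative to control. The screen ran under reducing conditions with 7.5 mM DTT.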

[2] = target: Casein kinase I isoform delta (Homo sapiens) (UniProt P48730); experiment: Binding affinity to human CSNK1D at 500 nM by cell-based competition binding assay relative to control in presence of DTT
Summary of the method: (§2)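 Commercial (Ambit) competitive kinase-binding panel of 90 kinases measured the binding profile. Run under reducing conditions of 7.5 mM DTT. Binding is expressed relative to control.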

[3] = target: Mitogen-activated protein kinase 10 (Homo sapiens) (UniProt P53779); experiment: Binding affinity to human JNK3 at 500 nM by cell-based competition binding assay relative to control in presence of DTT; summary of the method: as §1
[4] = target: Focal adhesion kinase 1 (Homo sapiens) (UniProt Q05397); experiment: Binding affinity to human PTK2 at 500 nM by cell-based competition binding assay relative to control in presence of DTT
[5] = target: T1, NUAK family SNF1-like kinase 2 (Homo sapiens) (UniProt Q9H093); experiment: Binding affinity to human SNARK at 500 nM by cell-based competition binding assay relative to control in presence of DTT
T1 sequence (whole entry): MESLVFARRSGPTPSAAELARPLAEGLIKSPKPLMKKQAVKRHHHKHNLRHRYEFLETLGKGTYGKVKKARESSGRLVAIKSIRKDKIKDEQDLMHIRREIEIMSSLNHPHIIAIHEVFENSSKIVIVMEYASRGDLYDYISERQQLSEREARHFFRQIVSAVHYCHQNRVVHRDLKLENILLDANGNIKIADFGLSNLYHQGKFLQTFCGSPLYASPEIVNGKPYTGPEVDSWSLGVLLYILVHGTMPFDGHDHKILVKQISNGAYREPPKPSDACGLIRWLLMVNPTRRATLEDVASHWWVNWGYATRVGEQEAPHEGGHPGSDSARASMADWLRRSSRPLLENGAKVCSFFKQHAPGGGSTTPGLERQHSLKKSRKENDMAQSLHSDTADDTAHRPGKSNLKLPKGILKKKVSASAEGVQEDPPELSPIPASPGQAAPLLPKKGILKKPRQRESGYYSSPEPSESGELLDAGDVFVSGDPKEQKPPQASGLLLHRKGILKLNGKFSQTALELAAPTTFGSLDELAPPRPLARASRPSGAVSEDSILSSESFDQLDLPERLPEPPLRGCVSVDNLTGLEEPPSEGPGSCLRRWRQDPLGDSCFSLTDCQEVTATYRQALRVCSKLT

[6] = target: Cyclin-dependent kinase 9 (Homo sapiens) (UniProt P50750); experiment: Binding affinity to human CDK9 at 200 nM by cell-based competition binding assay relative to control in presence of DTT; summary of the method: as §2
[7] = target: Proto-oncogene tyrosine-protein kinase Src (Homo sapiens) (UniProt P12931); experiment: Binding affinity to human SRC at 200 nM by cell-based competition binding assay relative to control in presence of DTT
[8] = target: T2, 3-phosphoinositide-dependent protein kinase 1 (Homo sapiens) (UniProt O15530); experiment: Binding affinity to human PDPK1 at 200 nM by cell-based competition binding assay relative to control in presence of DTT
T2 sequence (whole entry): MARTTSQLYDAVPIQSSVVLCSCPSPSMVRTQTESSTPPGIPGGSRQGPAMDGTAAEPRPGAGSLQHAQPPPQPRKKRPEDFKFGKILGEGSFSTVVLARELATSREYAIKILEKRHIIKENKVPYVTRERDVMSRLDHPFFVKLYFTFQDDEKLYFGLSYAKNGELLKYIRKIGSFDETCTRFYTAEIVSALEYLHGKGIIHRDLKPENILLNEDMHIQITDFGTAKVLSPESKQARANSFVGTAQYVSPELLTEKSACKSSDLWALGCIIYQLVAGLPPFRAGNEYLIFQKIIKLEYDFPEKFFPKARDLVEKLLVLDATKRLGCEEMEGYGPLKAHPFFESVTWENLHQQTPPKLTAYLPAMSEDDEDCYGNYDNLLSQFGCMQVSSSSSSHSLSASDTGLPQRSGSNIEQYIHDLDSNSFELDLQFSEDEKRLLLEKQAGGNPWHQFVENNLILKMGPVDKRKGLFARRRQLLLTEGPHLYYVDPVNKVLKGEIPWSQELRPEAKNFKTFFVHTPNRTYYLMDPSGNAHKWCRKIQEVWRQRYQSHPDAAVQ

[9] = target: Serine/threonine-protein kinase 32C (Homo sapiens) (UniProt Q86UX6); experiment: Binding affinity to human YANK3 at 50 nM by cell-based competition binding assay relative to control in presence of DTT
[10] = target: T3, TGF-beta receptor type-1 (Homo sapiens) (UniProt P36897); experiment: Binding affinity to human TGFBR1 at 50 nM by cell-based competition binding assay relative to control in presence of DTT
T3 sequence (whole entry): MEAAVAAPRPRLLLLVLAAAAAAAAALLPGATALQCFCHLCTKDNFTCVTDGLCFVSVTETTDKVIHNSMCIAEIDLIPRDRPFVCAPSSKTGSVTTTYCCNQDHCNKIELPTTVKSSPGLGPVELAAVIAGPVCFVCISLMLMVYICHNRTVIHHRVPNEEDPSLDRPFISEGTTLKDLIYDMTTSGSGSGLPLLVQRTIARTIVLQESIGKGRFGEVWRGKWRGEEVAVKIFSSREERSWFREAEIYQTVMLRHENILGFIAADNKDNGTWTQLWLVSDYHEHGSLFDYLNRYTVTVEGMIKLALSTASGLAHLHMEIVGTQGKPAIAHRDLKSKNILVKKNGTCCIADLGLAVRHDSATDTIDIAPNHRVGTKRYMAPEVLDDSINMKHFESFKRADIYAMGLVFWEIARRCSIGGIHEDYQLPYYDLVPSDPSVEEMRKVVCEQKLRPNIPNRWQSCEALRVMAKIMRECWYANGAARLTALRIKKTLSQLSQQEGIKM

[11] = target: RAF proto-oncogene serine/threonine-protein kinase (Homo sapiens) (UniProt P04049); experiment: Binding affinity to human RAF1 at 50 nM by cell-based competition binding assay relative to control in presence of DTT
[12] = target: Ribosomal protein S6 kinase alpha-3 (Homo sapiens) (UniProt P51812); experiment: Binding affinity to human RPS6KA3 kinase domain 1 at 50 nM by cell-based competition binding assay relative to control in presence of DTT
[13] = target: Epidermal growth factor receptor (Homo sapiens) (UniProt P00533); experiment: Binding affinity to human EGFR at 50 nM by cell-based competition binding assay relative to control in presence of DTT; summary of the method: as §2
[14] = target: Mitogen-activated protein kinase 3 (Homo sapiens) (UniProt P27361); experiment: Binding affinity to human ERK1 at 50 nM by cell-based competition binding assay relative to control in presence of DTT; summary of the method: as §2

Sequence of RAF proto-oncogene serine/threonine-protein kinase (Homo sapiens) (P04049 whole entry, the tested form may be a part): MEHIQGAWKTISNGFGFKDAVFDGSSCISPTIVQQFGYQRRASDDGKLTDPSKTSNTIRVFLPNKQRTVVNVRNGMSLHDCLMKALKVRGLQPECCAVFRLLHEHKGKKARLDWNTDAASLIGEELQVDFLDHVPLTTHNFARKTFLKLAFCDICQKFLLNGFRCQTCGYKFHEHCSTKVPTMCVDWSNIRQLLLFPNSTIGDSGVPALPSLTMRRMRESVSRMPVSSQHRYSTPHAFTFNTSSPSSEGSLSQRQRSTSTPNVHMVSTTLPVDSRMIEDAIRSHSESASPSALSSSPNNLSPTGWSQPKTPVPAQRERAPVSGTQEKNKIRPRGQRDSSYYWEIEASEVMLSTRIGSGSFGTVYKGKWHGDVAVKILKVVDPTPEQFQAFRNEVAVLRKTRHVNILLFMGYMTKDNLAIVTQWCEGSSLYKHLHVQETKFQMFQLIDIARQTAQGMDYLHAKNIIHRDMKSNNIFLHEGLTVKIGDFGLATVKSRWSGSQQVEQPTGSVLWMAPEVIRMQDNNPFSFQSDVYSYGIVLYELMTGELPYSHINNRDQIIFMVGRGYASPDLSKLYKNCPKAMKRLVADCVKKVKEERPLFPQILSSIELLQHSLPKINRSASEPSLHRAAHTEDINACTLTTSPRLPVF
Sequence of Mitogen-activated protein kinase 10 (Homo sapiens) (P53779 whole entry): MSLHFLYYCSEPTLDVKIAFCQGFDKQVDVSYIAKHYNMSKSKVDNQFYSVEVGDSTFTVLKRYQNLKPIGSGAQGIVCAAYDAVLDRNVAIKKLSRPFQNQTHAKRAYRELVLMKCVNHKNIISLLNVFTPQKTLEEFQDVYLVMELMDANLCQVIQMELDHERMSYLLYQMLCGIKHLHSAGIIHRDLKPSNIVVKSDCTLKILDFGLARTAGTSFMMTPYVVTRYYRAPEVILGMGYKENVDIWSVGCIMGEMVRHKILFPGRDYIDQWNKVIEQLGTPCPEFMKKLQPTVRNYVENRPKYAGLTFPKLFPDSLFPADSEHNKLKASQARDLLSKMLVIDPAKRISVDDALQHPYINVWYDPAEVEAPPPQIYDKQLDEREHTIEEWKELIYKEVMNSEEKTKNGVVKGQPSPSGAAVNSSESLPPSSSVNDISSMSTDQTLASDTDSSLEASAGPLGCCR
Sequence of Ribosomal protein S6 kinase alpha-3 (Homo sapiens) (P51812 whole entry, the tested form may be a part): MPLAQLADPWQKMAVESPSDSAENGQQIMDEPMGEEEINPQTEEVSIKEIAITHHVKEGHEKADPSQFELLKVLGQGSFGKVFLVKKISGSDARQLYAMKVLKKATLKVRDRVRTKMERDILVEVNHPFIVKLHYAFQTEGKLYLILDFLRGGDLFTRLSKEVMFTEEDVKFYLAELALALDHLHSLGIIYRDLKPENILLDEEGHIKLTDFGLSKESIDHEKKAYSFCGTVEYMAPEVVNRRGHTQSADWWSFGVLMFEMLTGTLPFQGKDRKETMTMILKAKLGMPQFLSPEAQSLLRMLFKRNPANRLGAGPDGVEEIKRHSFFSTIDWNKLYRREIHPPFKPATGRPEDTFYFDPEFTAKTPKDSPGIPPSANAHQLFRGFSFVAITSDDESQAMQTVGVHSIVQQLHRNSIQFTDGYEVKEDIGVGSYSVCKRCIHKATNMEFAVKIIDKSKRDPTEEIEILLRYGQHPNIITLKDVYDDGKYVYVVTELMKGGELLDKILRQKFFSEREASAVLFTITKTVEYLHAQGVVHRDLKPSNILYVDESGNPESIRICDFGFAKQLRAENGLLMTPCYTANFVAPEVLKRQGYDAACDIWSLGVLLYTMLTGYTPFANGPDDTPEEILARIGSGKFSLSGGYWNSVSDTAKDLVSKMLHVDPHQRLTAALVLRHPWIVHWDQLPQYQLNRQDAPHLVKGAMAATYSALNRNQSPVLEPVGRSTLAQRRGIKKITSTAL
Sequence of Focal adhesion kinase 1 (Homo sapiens) (Q05397 2-1052 limits assumed): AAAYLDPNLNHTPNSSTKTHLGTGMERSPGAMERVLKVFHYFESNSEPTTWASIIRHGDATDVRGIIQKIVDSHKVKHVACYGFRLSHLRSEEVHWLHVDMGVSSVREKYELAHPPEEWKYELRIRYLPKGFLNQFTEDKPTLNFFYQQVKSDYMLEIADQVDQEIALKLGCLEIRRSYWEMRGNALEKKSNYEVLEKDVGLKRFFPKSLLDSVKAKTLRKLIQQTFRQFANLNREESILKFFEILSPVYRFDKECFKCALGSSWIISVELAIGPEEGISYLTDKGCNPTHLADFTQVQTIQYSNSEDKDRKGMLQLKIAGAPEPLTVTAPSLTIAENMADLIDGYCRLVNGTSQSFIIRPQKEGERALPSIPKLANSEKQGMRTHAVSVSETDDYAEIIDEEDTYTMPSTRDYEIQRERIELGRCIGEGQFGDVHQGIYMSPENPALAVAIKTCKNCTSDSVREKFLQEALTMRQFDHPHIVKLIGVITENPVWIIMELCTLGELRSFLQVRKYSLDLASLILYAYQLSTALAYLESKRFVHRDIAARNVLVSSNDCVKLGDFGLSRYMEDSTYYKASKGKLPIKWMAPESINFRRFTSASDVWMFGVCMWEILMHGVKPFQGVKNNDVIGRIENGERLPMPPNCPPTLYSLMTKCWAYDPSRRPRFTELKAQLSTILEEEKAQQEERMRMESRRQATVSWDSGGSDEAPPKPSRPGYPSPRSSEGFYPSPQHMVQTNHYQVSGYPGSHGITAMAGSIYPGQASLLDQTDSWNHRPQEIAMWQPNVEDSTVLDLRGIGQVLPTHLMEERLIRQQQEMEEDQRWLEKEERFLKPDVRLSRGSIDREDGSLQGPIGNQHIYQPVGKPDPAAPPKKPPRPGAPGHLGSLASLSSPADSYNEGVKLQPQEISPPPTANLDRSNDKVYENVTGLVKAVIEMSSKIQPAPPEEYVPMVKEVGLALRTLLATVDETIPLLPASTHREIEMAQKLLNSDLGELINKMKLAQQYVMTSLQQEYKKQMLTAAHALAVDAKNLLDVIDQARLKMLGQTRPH
Sequence of Cyclin-dependent kinase 9 (Homo sapiens) (P50750 whole entry): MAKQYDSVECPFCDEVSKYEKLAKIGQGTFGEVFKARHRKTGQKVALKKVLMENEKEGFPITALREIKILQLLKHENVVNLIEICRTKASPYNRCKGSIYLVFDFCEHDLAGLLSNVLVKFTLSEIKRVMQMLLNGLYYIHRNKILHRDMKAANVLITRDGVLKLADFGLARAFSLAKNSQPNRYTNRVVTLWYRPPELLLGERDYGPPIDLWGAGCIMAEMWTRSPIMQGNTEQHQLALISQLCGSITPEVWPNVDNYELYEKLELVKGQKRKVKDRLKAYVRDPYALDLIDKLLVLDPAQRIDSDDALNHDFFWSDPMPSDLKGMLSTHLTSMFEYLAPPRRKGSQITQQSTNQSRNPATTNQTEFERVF
Sequence of Proto-oncogene tyrosine-protein kinase Src (Homo sapiens) (P12931 2-536 limits assumed): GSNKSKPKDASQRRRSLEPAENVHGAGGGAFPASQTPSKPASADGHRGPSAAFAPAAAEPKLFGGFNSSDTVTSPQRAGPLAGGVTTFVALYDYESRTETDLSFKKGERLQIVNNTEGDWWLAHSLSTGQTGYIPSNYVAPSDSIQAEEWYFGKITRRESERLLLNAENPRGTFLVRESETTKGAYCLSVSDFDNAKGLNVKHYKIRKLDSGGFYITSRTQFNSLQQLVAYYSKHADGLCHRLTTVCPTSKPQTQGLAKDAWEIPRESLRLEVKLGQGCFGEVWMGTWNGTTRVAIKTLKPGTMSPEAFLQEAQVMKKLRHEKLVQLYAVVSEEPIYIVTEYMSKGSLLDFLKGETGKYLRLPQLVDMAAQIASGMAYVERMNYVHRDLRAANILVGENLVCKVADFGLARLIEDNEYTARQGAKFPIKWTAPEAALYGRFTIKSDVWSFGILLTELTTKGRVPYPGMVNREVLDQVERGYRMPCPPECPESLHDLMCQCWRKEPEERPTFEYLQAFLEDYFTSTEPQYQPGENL
Sequence of Serine/threonine-protein kinase 32C (Homo sapiens) (Q86UX6 whole entry): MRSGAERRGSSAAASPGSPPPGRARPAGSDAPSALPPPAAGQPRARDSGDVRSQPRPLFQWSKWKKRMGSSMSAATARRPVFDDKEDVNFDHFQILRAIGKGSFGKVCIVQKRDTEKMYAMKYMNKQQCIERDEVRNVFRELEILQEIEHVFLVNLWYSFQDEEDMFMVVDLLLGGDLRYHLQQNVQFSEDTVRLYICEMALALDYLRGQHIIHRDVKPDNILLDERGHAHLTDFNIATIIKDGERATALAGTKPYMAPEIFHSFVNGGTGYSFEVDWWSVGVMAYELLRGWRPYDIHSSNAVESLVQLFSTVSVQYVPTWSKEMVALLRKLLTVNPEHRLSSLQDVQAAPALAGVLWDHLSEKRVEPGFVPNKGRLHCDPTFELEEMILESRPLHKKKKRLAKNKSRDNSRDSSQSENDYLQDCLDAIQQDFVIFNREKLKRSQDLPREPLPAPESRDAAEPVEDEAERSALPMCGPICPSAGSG
Sequence of Casein kinase I isoform delta (Homo sapiens) (P48730 whole entry, looked up, canonical isoform): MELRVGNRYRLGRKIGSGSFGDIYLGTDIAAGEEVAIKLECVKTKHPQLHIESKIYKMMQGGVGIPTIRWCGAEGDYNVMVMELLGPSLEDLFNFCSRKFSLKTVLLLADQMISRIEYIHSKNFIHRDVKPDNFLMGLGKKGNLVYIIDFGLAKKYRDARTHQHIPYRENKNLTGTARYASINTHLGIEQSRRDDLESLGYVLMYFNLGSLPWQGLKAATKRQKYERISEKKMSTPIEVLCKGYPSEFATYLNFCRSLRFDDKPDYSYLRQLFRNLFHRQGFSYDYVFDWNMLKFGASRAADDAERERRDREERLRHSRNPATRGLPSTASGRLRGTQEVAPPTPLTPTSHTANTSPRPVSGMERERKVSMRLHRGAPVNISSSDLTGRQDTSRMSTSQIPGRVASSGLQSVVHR

Activity [1]: 4.8%
Activity [2]: 89%
Activity [3]: 55%
Activity [4]: 65%
Activity [5]: 3.2%
Compound: CO[C@@H]1[C@H](N(C)C(=O)CCC(=O)NCCC(=O)NCCC(=O)NCCC(N)=O)C[C@H]2O[C@]1(C)n1c3ccccc3c3c4c(c5c6ccccc6n2c5c31)C(=O)NC4

Activity [6]: 100%
Activity [7]: 100%
Activity [8]: 16%
Compound: CO[C@@H]1[C@H](N(C)C(=O)CCC(=O)NCCC(=O)NCCC(=O)NCCC(=O)NCCC(=O)NCCC(=O)NCCC(=O)NCCC(=O)N[C@H]2CSSC[C@@H](C(=O)NCC(N)=O)NC(=O)CNC(=O)[C@H](Cc3ccccc3)NC(=O)[C@H](C(C)C)NC(=O)[C@H](CCCNC(=N)N)NC(=O)[C@H](Cc3ccccc3)NC(=O)[C@H](C(C)C)NC2=O)C[C@H]2O[C@]1(C)n1c3ccccc3c3c4c(c5c6ccccc6n2c5c31)C(=O)NC4 ({Staurosporine-Suc-βAla-βAla-βAla-βAla-βAla-βAla-βAla}-CVFRVFGCG-NH2; disulfide 1-8)

Activity [9]: 100%
Activity [10]: 100%
Activity [11]: 100%
Activity [12]: 100%
Activity [13]: 87%
Activity [14]: 100%
Compound: CO[C@@H]1[C@H](N(C)C(=O)CCC(=O)NCCC(=O)NCCC(=O)NCCC(=O)NCCC(=O)NCCC(=O)NCCC(=O)NCCC(=O)N[C@H]2CNC(=O)C[C@@H](C(N)=O)NC(=O)CNC(=O)[C@H](Cc3ccccc3)NC(=O)[C@H](C(C)C)NC(=O)[C@H](CCCNC(=N)N)NC(=O)[C@H](Cc3ccccc3)NC(=O)[C@H](C(C)C)NC2=O)C[C@H]2O[C@]1(C)n1c3ccccc3c3c4c(c5c6ccccc6n2c5c31)C(=O)NC4 ({Staurosporine-Suc-βAla-βAla-βAla-βAla-βAla-βAla-βAla}-[Dap]VFRVFGD-NH2; lactam 1-8)
